From ChEMBL document CHEMBL4130550, “Antiproliferative Dimeric Aporphinoid Alkaloids from the Roots of Thalictrum cultratum” (J Nat Prod, 2017)
Active and inactive are the calls of the source. No cut-off for these calls is given here.

Assays:
HL-60 [1] = assay: Cell cycle arrest in human HL60 cells assessed as accumulation at G1 phase at 0.06 uM after 24 hrs by propidium iodide staining based flow cytometric method (reference value: 43.32%); type: functional
HL-60 [2] = assay: Cell cycle arrest in human HL60 cells assessed as accumulation at G2 phase at 1.5 uM after 24 hrs by propidium iodide staining based flow cytometric method (reference value: 30.93%); type: functional
HL-60 [3] = assay: Cell cycle arrest in human HL60 cells assessed as accumulation at S phase at 1.5 uM after 24 hrs by propidium iodide staining based flow cytometric method (reference value: 25.75%); type: functional
HL-60 [4] = assay: Induction of morphological changes in human HL60 cells assessed as chromatin condensation at 0.06 to 1.5 uM after 24 hrs by Hoechst 33258 staining based fluorescence microscopic analysis; type: functional, cell-based
HL-60 [5] = assay: Induction of apoptosis in human HL60 cells assessed as live cells at 0.06 uM after 24 hrs by Annexin-V-APC/7-AAD staining based flow cytometric method (reference value: 95.31%); type: functional
Summary of the method: (§1)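 HL-60 are seeded overnight in six-well plates, then treated in triplicate with 0.06, 0.3 or 1.5 μM, or untreated, for 24 h. Cells are washed in PBS and taken up in annexin V binding buffer. Annexin V-APC is added for 15 min in the dark at 25 °C, and 7-AAD just before flow cytometry. Early apoptosis is annexin V-APC only; late apoptosis is annexin V-APC/7-AAD.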

HL-60 [6] = assay: Induction of apoptosis in human HL60 cells assessed as early apoptotic cells at 0.06 uM after 24 hrs by Annexin-V-APC/7-AAD staining based flow cytometric method (reference value: 2.26%); type: functional; summary of the method: as §1
HL-60 [7] = assay: Induction of apoptosis in human HL60 cells assessed as necrotic cells at 0.06 uM after 24 hrs by Annexin-V-APC/7-AAD staining based flow cytometric method (reference value: 0.44%); type: functional; summary of the method: as §1
HL-60 [8] = assay: Induction of apoptosis in human HL60 cells assessed as late apoptotic cells at 1.5 uM after 24 hrs by Annexin-V-APC/7-AAD staining based flow cytometric method (reference value: 1.99%); type: functional; summary of the method: as §1
HL-60 [9] = assay: Induction of apoptosis in human HL60 cells after 24 hrs by Annexin-V-APC/7-AAD staining based flow cytometric method; type: functional, cell-based; summary of the method: as §1
HL-60 [10] = assay: Induction of apoptosis in human HL60 cells assessed as late apoptotic cells at 1.5 uM after 24 hrs by Annexin-V-FITC/propidium iodide staining based flow cytometric method (reference value: 2.53%); type: functional
HL-60 [11] = assay: Induction of apoptosis in human HL60 cells assessed as necrotic cells at 1.5 uM after 24 hrs by Annexin-V-FITC/propidium iodide staining based flow cytometric method (reference value: 0.47%); type: functional
HL-60 [12] = assay: Induction of apoptosis in human HL60 cells assessed as necrotic cells at 1.5 uM after 48 hrs by Annexin-V-FITC/propidium iodide staining based flow cytometric method (reference value: 0.47%); type: functional
HL-60 [13] = assay: Induction of mitochondrial membrane potential loss in human HL60 cells after 24 hrs by JC1 staining based flow cytometric method; type: functional, cell-based
HL-60 [14] = assay: Induction of mitochondrial membrane potential loss in human HL60 cells assessed as collapse of the mitochondrial membrane potential at 0.06 uM after 24 hrs by JC1 staining based flow cytometric method (reference value: 0.58%); type: functional
HL-60 [15] = assay: Induction of mitochondrial membrane potential loss in human HL60 cells assessed as intact mitochondrial membrane potential at 0.06 uM after 24 hrs by JC1 staining based flow cytometric method (reference value: 99.42%); type: functional
HL-60 [16] = assay: Induction of mitochondrial membrane potential loss in human HL60 cells assessed as intact mitochondrial membrane potential at 0.3 uM after 24 hrs by JC1 staining based flow cytometric method (reference value: 99.42%); type: functional
HL-60 [17] = assay: Induction of mitochondrial membrane potential loss in human HL60 cells assessed as intact mitochondrial membrane potential at 1.5 uM after 24 hrs by JC1 staining based flow cytometric method (reference value: 99.42%); type: functional

COc1cc2c(c(Oc3ccc(C[C@H]4c5cc(OC)c6c(c5CCN4C)OCO6)cc3)c1OC)C[C@H]1c3c(c(OC)c(OC)c(OC)c3-2)CCN1C
Activity (HL-60 [1]): 44.01%
Activity (HL-60 [2]): 18.53%
Activity (HL-60 [3]): 48.45%
Activity (HL-60 [4]): Active
Activity (HL-60 [5]): 79.49%
Activity (HL-60 [6]): 8.57%
Activity (HL-60 [7]): 3.77%
Activity (HL-60 [8]): 47.95%
Activity (HL-60 [9]): Dose-dependent effect
Activity (HL-60 [10]): 8.92%
Activity (HL-60 [11]): 0.14%
Activity (HL-60 [12]): 0.57%
Activity (HL-60 [13]): Dose-dependent effect
Activity (HL-60 [14]): 24.1%
Activity (HL-60 [15]): 75.9%
Activity (HL-60 [16]): 66.5%
Activity (HL-60 [17]): 40.9%
